Compound activity from PubChem BioAssay.
This is a sample that favours compounds with a hit; in the whole collection about 2.3% have one here.
OXTR agonist – human OXTR agonism. activation, % at 3 µM. CHO-OTR cells, Fluo-8 calcium fluorescence; normalized: DMSO 0%, oxytocin 100%. 320,000 tested, 0.32% active. P30559;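 active = activation above the mean of all tested compounds plus 3 SD, cutoff set per screening run, cut at about 20% in these data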;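 also: peak over basal fluorescence ratio from a 100 s FLIPR kinetic read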
TAAR1 agonist – agonists of human TAAR1 | activation, % at 3 µM | 360,000 tested, 0.99% active | Q96RJ0 | CHO RD-HGA16 TAAR1, Fluo-8 calcium fluorescence; vehicle wells 0%, saturating PEA agonist 100%;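 active = activation above the mean activation of all test compounds in the run plus 3 SD, cut at about 38% in these data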
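Benchmarks: low control DMSO, high control PEA (EC100); System: CHO RD-HGA16 cells carrying human TAAR1 plus Gα16; Detection: Fluo-8 fluorescence, 5 s baseline then 140 s kinetic read; Schedule: 17-24 h plating, Fluo-8 75 min 37 °C, 30 min RT; Read-out basis: % activation from peak over basal fluorescence ratio, DMSO-to-PEA scaled.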
V1R ag counter – counter-screen for oxytocin receptor agonists: human V1a receptor agonists. P37288. 320,000 tested, 0.25% active. activation, % at 3 µM. AID 2797. CHO-V1R cells, Fluo-8 calcium fluorescence, agonist mode; 0% DMSO, 100% 3 nM vasopressin;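 active = activation above the mean activation of all tested compounds plus 3 SD, per screening run, cut at about 20% in these data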;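 also: signal is peak over basal fluorescence ratio across a 100 second FLIPR read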
Target sequence (P37288 whole entry, looked up): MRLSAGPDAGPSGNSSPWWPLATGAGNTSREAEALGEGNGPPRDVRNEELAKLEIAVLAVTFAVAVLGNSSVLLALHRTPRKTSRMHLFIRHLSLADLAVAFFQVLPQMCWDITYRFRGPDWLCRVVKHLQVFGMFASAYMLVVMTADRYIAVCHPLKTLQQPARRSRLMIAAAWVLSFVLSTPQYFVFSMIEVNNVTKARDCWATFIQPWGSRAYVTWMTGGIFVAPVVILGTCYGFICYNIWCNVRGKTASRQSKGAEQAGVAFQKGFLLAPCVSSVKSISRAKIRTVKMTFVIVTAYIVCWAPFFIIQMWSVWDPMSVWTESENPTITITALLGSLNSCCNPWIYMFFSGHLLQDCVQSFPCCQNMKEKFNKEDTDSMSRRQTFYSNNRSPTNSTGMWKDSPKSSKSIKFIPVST
OXTR potentiate – potentiators of human oxytocin receptor; P30559; 320,000 tested, 0.061% active; CHO-OTR cells, Fluo-8 calcium fluorescence, potentiator mode; 0% = oxytocin EC15, 100% = EC100; activation, % at 3 µM; AID 2445;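 active = activation above that plate's cutoff, the mean activation of tested compounds plus 3 SD, cut at about 6.6% in these data, passing the limit was not always enough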
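Material: CHO-OTR cells, human receptor; compound dosing: single dose, 3.0 µM nominal final compound concentration; schedule: 6 min compound pre-incubation at room temperature, 100 s kinetic read; measured by: kinetic Fluo-8 calcium fluorescence; read-out basis: % activation vs EC15 and EC100 oxytocin; controls: EC15 oxytocin alone as 0%, 75 nM oxytocin as 100%; replicates: singlicate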
TAAR1 antagonist – antagonists of human TAAR1; Q96RJ0; 360,000 tested, 1.5% active; inhibition, % at 3 µM; CHO RD-HGA16 TAAR1, Fluo-8 calcium fluorescence, antagonist;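 active = inhibition above a per-plate cutoff, the mean inhibition of test compounds on that plate plus 3 SD, cut at about 49% in these data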
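Assay system: CHO-derived RD-HGA16 cells stably expressing human TAAR1 plus Gα16. Timing: 140 s kinetic read after compound, 140 s after agonist. Technique: kinetic Fluo-8 calcium fluorescence measurement. Measure: % inhibition of agonist calcium response.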
nonsel antag count – nonselective antagonist in TAAR1 antagonist counter-screen. counterscreen cell line, calcium fluorescence, antagonist mode. 2,400 tested, 77% active. inhibition, % at 3 µM. shares compounds with TAAR1 antagonist. AID 651780; in the data active = inhibition above about 22%;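 also: CHO-Ga16 host cells stimulated with ATP at an EC80 level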
TAAR1 antag conf – human TAAR1 antagonism, confirmed | TAAR1-expressing cells, fluorescence antagonist read-out | inhibition, % at 3 µM | 2,400 tested, 40% active | shares compounds with TAAR1 antagonist | AID 651785; in the data active = inhibition above about 49%;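 also: CHO-Ga16 host cells challenged with agonist PEA near its EC80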
Ga16 nonsel ag – nonselective Ga16 agonism, counter-screen. shares compounds with TAAR1 antagonist. Ga16-expressing cells, calcium fluorescence, agonist counterscreen. activation, % at 3 µM. 2,400 tested, 18% active. AID 651953; in the data active = activation above about 12%
TAAR1 ag counter – TAAR1 agonism, antagonist counter-screen; hTAAR1 cell line, fluorescence activation, agonist mode; activation, % at 3 µM; shares compounds with TAAR1 antagonist; 2,400 tested, 2% active; AID 651955; in the data active = activation above about 37%;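 also: CHO cells stably expressing TAAR1 with calcium dye readout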
Numbers stand for hits; 0 = inactive; - = no result shown.

SMILES	OXTR agonist	TAAR1 agonist	V1R ag counter	OXTR potentiate	TAAR1 antagonist	nonsel antag count	TAAR1 antag conf	Ga16 nonsel ag	TAAR1 ag counter
C(=Nn1cnnc1)c1ccc2c(c1)CCC2	-	0	-	-	0	-	-	-	-
COc1cc(OC)c(OC)cc1CNC(=O)c1cccc(S(=O)(=O)N2CCc3ccccc3C2)c1	-	0	-	-	68.0	46.9	57.1	13.7	0
COC(=O)c1[nH]c(C)c(/C(O)=C2\C(=O)C(=O)N(CCN3CCOCC3)C2c2ccc(C)o2)c1C (centres undefined)	0	0	0	0	0	-	-	-	-
CC1(C)C(=O)OC(/C=C/c2cccc([N+](=O)[O-])c2)C(C)(C)C1=O (centres undefined)	0	0	0	0	0	-	-	-	-
CN1/C(=C\C(=O)COC(=O)Cn2nnc(-c3ccccc3)n2)C(C)(C)c2ccccc21	0	0	0	0	52	44	0	0	0
O=C(c1cn(-c2ccccc2)nc1-c1cccs1)N1CCN(c2ccc(F)cc2)CC1	0	0	0	0	56	0	0	0	0
COc1ccc(/C=N\NC(=O)c2ccccc2)cc1COc1ccccc1	0	0	0	0	0	-	-	-	-
CCOC(=O)c1ccc2c(c1)N(C)C(=O)c1ccccc1S2	0	-	0	0	-	-	-	-	-
CCN(CC)S(=O)(=O)c1cc(NC(=O)c2ccc3c(c2)NC(=O)C(C)S3)ccc1C (centres undefined)	0	0	0	0	73	41	52	13	0
Fc1ccccc1CNc1nc(-c2cccnc2)nc2ccccc12	0	0	0	0	0	-	-	-	-
C=CCNc1nc(N(c2ccccc2)c2ccccc2)nc(-n2ccnc2)n1	0	0	0	0	95	47	84	0	0
CCN(c1ccc(OCC(=O)OCC(=O)c2c(N)n(C)c(=O)n(C)c2=O)cc1)S(=O)(=O)c1ccccc1	0	0	0	0	0	-	-	-	-
COC(=O)c1cc2c(c3c4cc(OC)ccc4n(S(=O)(=O)c4ccc(C)cc4)c13)C(=O)N(Cc1ccccc1)C2	-	0	-	-	0	-	-	-	-
O=C(OCC(=O)N1CCc2ccccc21)c1ccccc1[N+](=O)[O-]	0	0	0	0	0	-	-	-	-
Cc1ccc(NC(=O)Nc2cccnc2)cc1NC(=O)Nc1cccnc1	0	0	0	0	49.9	0	0	0	0
Cc1nc(-c2cccc(NC(=O)c3ccc(-n4nccc4C)cc3)c2)cs1	0	0	0	0	68.5	32.9	0	0	0
CCN1C(c2ccccc2)C(C)C(=O)C(C)C1c1ccccc1 (centres undefined)	0	0	0	0	52	0	0	0	0
S=C(NC1CCCCC1)N1CCc2[nH]c3ccccc3c2C1	0	0	0	0	0	-	-	-	-
COc1cc(NC(=O)c2cc3ccccc3cc2OC)ccc1NC(=O)c1cccs1	0	0	0	0	85.0	22.7	51.2	0	0
Cc1ccc(N2CC(=O)N(CC(=O)O)C2=O)cc1	0	0	0	0	0	-	-	-	-
CCN=C(NCC)SC1CC(=O)N(c2ccc(OC)cc2)C1=O (centres undefined)	0	0	0	0	65	30	55	12	0
Cc1cc(NCCO)nc(-n2nc(C)cc2C)n1	0	0	0	0	57.4	0	0	0	0
COCCn1cnc2c(c1=O)c1nc3ccccc3nc1n2/N=C/c1cccc(OC)c1	0	0	0	0	53.4	26.7	0	0	0
COc1ccccc1NC(=O)Nc1nc(CC(=O)Nc2ccc(F)cc2)cs1	0	0	0	0	51.9	21.8	0	0	0
COC(=O)C1=C(C)N(Cc2cccc(C(F)(F)F)c2)C(=NCc2ccc(OC)cc2)NC1c1cccc(C(F)(F)F)c1 (centres undefined)	-	0	-	-	0	-	-	-	-
SMILES	OXTR agonist	TAAR1 agonist	V1R ag counter	OXTR potentiate	TAAR1 antagonist	nonsel antag count	TAAR1 antag conf	Ga16 nonsel ag	TAAR1 ag counter
CCS(=O)(=O)N1N=C(c2cccs2)CC1c1cc2cc(C)ccc2nc1Cl (centres undefined)	0	0	0	0	50	0	0	0	0
Cc1nc(-c2ccc(S(=O)(=O)Oc3ccccc3Cl)s2)cs1	0	0	0	0	78.7	28.1	49.1	0	0
O=C(CNC(=O)c1nc[nH]c1C(=O)NCC(=O)OCc1ccccc1)OCc1ccccc1	0	0	0	0	69.3	36.6	56.4	0	0
COc1cc(-c2cc(C(=O)Nc3ccc(O)cc3)c3ccccc3n2)cc(OC)c1OC	0	0	0	0	58	27	0	0	0
COc1ccc(Cl)cc1NC(=O)CN(C)C(=O)c1ccc2c(c1)CC(c1ccccc1)OC2=O (centres undefined)	0	0	0	0	65	33	53	12	0
Cn1c(=O)c2c(nc(Oc3ccccc3Br)n2C)n(C)c1=O	-	0	-	-	0	-	-	-	-
O=S(=O)(/N=C(/Nc1ccc(Cl)c(S(=O)(=O)N2CCOCC2)c1)c1ccc(F)cc1)c1ccccc1	0	0	0	0	71	33	57	0	0
O=C(COC(=O)[C@@H]1CC(O)CN1S(=O)(=O)c1ccccc1[N+](=O)[O-])Nc1ccc2ccccc2c1 (some centres undefined)	0	0	0	0	68	41	50	16	0
Cc1ccc(C(=O)NCCONC(=O)c2ccc(C)cc2)cc1	0	0	0	0	0	-	-	-	-
CCOc1ccc(OCCCC(=O)N2CCN(S(=O)(=O)c3ccccc3C#N)CC2)cc1	0	0	0	0	60	0	0	0	0
CCCCCc1cc(=O)oc2c(C(CCN3CCCCC3)c3ccc(OC)cc3)c(OC)cc(OC)c12 (centres undefined)	0	0	0	0	0	-	-	-	-
Cc1cc(C)c(C)c(S(=O)(=O)N2CCN(C(=O)c3cc(=O)[nH]c4ccccc34)CC2)c1C	0	0	0	0	55	34	56	13	0
C=CCn1c(SCC(=O)Nc2cccc(C(=O)OC)c2)nnc1C(C)NC(=O)c1cccs1 (centres undefined)	0	0	0	0	0	-	-	-	-
NCCc1cnc[nH]1	0	0	0	0	0	-	-	-	-
CCOc1cc(/C=N/NC(=O)C(N)=O)cc(Br)c1O	0	0	0	0	0	-	-	-	-
CCc1sc(C(=O)Nc2nc(C)cs2)cc1C	-	0	-	-	0	-	-	-	-
CCc1ccccc1N1CN(Cc2cccnc2)CNC1=S	0	0	0	0	0	-	-	-	-
Cc1cc(C=O)c(C)n1-c1ccc(N2CCCCC2)c([N+](=O)[O-])c1	0	0	0	0	0	-	-	-	-
